The list is not random: actives were taken first. Their share in the collection is about 2%.
Statin myotox sup = suppressors of statin myotoxicity in C2C12 myotubes, primary screen, cell-based, single point, plate reader; C2C12 myotubes + simvastatin, ATP luminescence, 48 h; scaled: DMSO 0, geranylgeraniol control 100; rescue of ATP level, % at 7.49 µM; hit rate 0.78% among 330,000; AID 602340, 2012;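 active means mean ATP rescue above about 67%, or every replicate alone reaching that limit, limit read from the data, passing the limit was not always enough; inconclusive means no clear call, values can overlap the other calls; inactive means mean under the limit and some replicate under it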;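 further: myotubes were challenged with 10 µM simvastatin during compound exposure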
S100A4 MyoIIA = inhibitors of S100A4-myosin IIA peptide binding, primary screen, biochemical, fluorescence polarization, TAMRA-MyoIIA peptide | Protein S100-A4 (Homo sapiens), P26447 | inhibition, % at 10.7 µM | hit rate 0.14% among 360,000 | AID 652163, 2013;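 active means mean inhibition of at least 70% across replicates, with every replicate also reaching that level; inconclusive means mean inhibition reaches 70% but some replicates fall short; inactive means mean inhibition below 70%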
Target sequence (P26447 whole entry, looked up): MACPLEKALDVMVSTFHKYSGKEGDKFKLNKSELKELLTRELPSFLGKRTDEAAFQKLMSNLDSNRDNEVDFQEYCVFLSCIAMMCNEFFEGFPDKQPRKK
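Assay system: human S100A4 monomer with TAMRA-labelled myosin IIA peptide / Buffer or medium: Calcium-containing HEPES buffer, pH 7.2 / Reagent: TAMRA-labelled myosin IIA heavy-chain peptide probe, 5 nM / Compound: one dose per compound / Timing: polarization read 5 min after assay mix addition, stable 5–60 min / Benchmarks: neutral control DMSO, positive control TFP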
dFosB act-1 = activators of delta FosB homodimer, primary screen, biochemical, fluorescence polarization, TAMRA-CDK5 oligo, single point. purified delta FosB; percent of positive-control signal above neutral wells. activation, % at 25 µM. hit rate 0.99% among 340,000. AID 493131, 2011;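 active means mean activation above about 17%, with every replicate also reaching it, limit read from the data, passing the limit was not always enough; inconclusive means only one of the two conditions met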
CAL PDZ FP-1 = CAL PDZ peptide-binding inhibitors, primary screen, biochemical, fluorescence polarization, Cer-tagged CAL PDZ, HTS. purified CAL PDZ, TMR-peptide fluorescence polarization, 1 h. inhibition, % at 20 µM. hit rate 0.02% among 330,000. AID 504414, 2011;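 active means highest replicate inhibition of at least 40%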;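 further: plate controls were DMSO neutral control wells for no effect and unlabeled competitor peptide control wells for full effect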
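Test system: purified CerCALP PDZ construct; Compound dosing: one concentration, 20 µM compound; Also added: TMR-labelled reporter peptide T*-PRC34 bound in PDZ groove; Read-out: inhibition from polarization loss; Controls: unlabelled peptide and DMSO controls; Signal: FP readout, S and P plane fluorescence; Incubation: 1 h at RT.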
CAL PDZ FP-2 = untagged CAL PDZ binding inhibitors, primary screen, biochemical, fluorescence polarization, HTS | Golgi-associated PDZ and coiled-coil motif-containing protein (Homo sapiens), Q9HD26 | purified CAL PDZ, TMR-peptide fluorescence polarization, 1 h | inhibition, % at 24.9 µM | hit rate 0.92% among 300,000 | AID 602252, 2012;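 active means mean inhibition of at least 30% with at least half of replicates also reaching 30%; inconclusive means no clear call, values can overlap the other calls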;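 further: 0% = DMSO neutral control and 100% = excess unlabeled competitor peptide PRC23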
CDK5 inh = inhibitors of human CDK5/p35 kinase, primary screen, biochemical, single concentration | Cyclin-dependent kinase 5 (Homo sapiens) + Cyclin-dependent kinase 5 activator 1 (Homo … | Recombinant CDK5/p35, ADP-Glo luminescence, 60 min | inhibition, % at 10 µM | hit rate 0.01% among 330,000 | AID 488839, 2010;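 active means highest replicate inhibition of at least 50% and at least 75% of replicates reaching 50%; inconclusive means only one of the two criteria met; inactive means both criteria failed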;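 further: plate controls were DMSO neutral control for no effect and GW8510 at 10 µM for full effect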
Target sequence (Q00535 whole entry, looked up): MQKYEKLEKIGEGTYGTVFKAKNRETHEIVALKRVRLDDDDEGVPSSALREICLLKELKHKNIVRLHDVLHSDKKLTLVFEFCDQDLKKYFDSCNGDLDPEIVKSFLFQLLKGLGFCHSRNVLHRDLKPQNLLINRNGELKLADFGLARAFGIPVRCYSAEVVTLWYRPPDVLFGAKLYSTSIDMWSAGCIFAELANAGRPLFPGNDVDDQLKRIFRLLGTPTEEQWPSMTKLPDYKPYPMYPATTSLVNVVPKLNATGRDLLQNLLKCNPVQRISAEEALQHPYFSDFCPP
Target sequence (Q15078 whole entry, looked up): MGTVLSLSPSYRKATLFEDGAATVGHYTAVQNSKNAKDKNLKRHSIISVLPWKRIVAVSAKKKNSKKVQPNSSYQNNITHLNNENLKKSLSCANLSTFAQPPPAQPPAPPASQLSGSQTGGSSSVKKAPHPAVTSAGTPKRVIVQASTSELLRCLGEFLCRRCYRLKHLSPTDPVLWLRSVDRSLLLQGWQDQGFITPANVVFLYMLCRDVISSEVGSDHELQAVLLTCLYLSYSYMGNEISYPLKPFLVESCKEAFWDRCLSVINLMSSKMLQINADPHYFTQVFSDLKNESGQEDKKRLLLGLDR
dFosB act-2 = activators of mouse delta FosB DNA binding, confirmation, biochemical, fluorescence polarization, TAMRA-CDK5 oligo, cherry-picked samples | AID 588690, 2011 | activation, % at 24.9 µM | purified delta FosB; normalised: neutral wells 0, positive control 100 | 2,400 tested, under 10 active | shares compounds with dFosB act-1;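 active means highest replicate activation at or above 34% and every replicate reaching that threshold; inconclusive means meets only one of the two criteria; inactive means meets neither criterion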;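 further: higher polarization means more probe DNA bound by delta FosB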
Numbers without * were called inactive; ? = inconclusive; . = no result shown.

SMILES | Statin myotox sup | S100A4 MyoIIA | dFosB act-1 | CAL PDZ FP-1 | CAL PDZ FP-2 | CDK5 inh | dFosB act-2
COc1ccc(Cn2c(SCc3ccccc3C)nc3cc(OC)c(OC)cc3c2=N)cc1 | -58.8 | . | 45.3* | -4.2 | 5.7 | -0.4 | 1.8
CCOc1cc2[nH]c(=S)n(Cc3ccc(C(=O)NCCCOC)cc3)c(=O)c2cc1OCC | -7.8 | 4.3 | 1.2 | -1.2 | -5.7 | 0.0 | .
COc1ccc(Cl)cc1NC(=O)C(C)OC(=O)c1ccc(NS(=O)(=O)c2ccc3[nH]c(=O)[nH]c3c2)cc1 (stereo not given) | . | . | -2.5 | -2.5 | -13.5 | -0.3 | .
CC1CCN(CC(O)COc2ccc(OCC(O)CN3CCC(C)CC3)cc2)CC1 (stereo not given) | -5.1 | -20.2 | 0.3 | -1.4 | . | 2.2 | .
Cc1ccccc1OCCn1cc(/C=C(\C#N)C(=O)NCc2ccco2)c2ccccc21 | -23.8 | -3.0 | ? | -0.8 | 1.0 | 1.1 | .
N#C/C(=C\c1ccc[nH]1)C(=O)Nc1ccccc1F | 4.5 | -2.6 | 8.9 | -2.3 | -2.0 | 0.6 | .
O=C(COC(=O)COc1ccccc1)Nc1ccc(Br)cc1F | -1.2 | 0.5 | 2.1 | -0.2 | 0.4 | -0.8 | .
Cc1oc(C(C)(C)C)cc1C(=O)Nc1ccc2c(c1)OCO2 | -16.9 | 0.4 | . | . | . | . | .
CC(C)Oc1ccc(Cn2c(=O)sc3ccccc32)cc1 | 10.7 | . | -20.6 | -1.7 | -0.4 | -0.3 | .
COc1ccc(/C=C/C(=O)Oc2ccc(/C=N/NC(=O)c3ccncc3)cc2)cc1 | -63.8 | -4.7 | 22.3* | -3.2 | 3.3 | -1.1 | 0.1
COC(=O)CSc1nc(C)cc(C)c1C#N | . | 3.4 | 4.6 | -1.3 | 5.9 | 0.6 | .
CNC(=O)c1c[nH]c2ccc(S(=O)(=O)Nc3cccc(SC)c3)cc2c1=O | -2.0 | -15.5 | 19.4* | -3.7 | -5.3 | 1.2 | 2.4
O=C(N=c1ccn(-c2nc3ccccc3nc2NS(=O)(=O)c2ccccc2)cc1)c1ccccc1Cl | 7.2 | -11.4 | -8.3 | -3.8 | -4.6 | 1.4 | .
CCN1C(=O)C(O)(CC(=O)c2c(C)coc2C)c2ccccc21 (stereo not given) | . | 1.4 | 4.5 | -3.0 | -1.6 | -1.6 | .
Cc1nn(C)c(C)c1NC(=O)CSc1nc(-c2ccccc2Cl)nc2c1cnn2-c1ccccc1 | 21.4 | . | 122.3* | -2.5 | -5.1 | -0.1 | 6.3
O=C(N/N=C/c1cccc(OC2CSC2)c1)c1ccccc1O | . | . | 28.9* | -0.4 | -2.4 | 0.4 | -0.6
COc1cccc(-c2sc3ccccc3c2-c2ccc(OCCN3CCCCC3)cc2)c1 | -34.2 | . | 34.5* | -4.2 | -4.5 | 2.0 | 0.8
CC(=O)Nc1ccc(/C=C/c2nc(-c3ccccc3O)n[nH]2)cc1 | -26.2 | 2.0 | 23.8* | -2.5 | -8.3 | 0.9 | 1.6
Nc1ccccc1SC1CC(=O)N(c2ccc(Cl)c(Cl)c2)C1=O (stereo not given) | -5.4 | 2.4 | 26.5* | -1.2 | 2.7 | 0.4 | 1.8
Cc1cccc(OCCn2ccnc2)c1C | -3.4 | -8.6 | -11.4 | -0.6 | 2.0 | 0.7 | .
Cc1ccccc1OC(C)C(=O)Nc1ccc2c(c1)OCO2 (stereo not given) | . | 6.7 | -3.9 | -2.3 | -0.8 | 0.3 | .
COc1ccc(NS(=O)(=O)c2cc(NC(=O)CNC(=O)c3ccc(C)s3)ccc2Cl)cc1 | . | -7.4 | 2.2 | -3.1 | -4.2 | -0.2 | .
CO/N=C/C(C#N)=C/c1cc(C(=O)c2ccc(F)cc2)cn1C | . | 0.1 | 50.2* | -0.5 | . | 1.3 | 3.4
CN(c1ccc(OCC(=O)OCC(=O)c2c(N)n(C)c(=O)n(C)c2=O)cc1)S(=O)(=O)c1ccc2ccccc2c1 | -3.2 | -5.2 | 33.2* | -0.1 | 7.6 | -0.3 | -0.7
Cc1ccc(/C=N/NC(=O)c2cc(-c3ccc(C)o3)[nH]n2)cc1 | -83.6 | 1.9 | 2.0 | -3.3 | 8.4 | -0.2 | .
SMILES | Statin myotox sup | S100A4 MyoIIA | dFosB act-1 | CAL PDZ FP-1 | CAL PDZ FP-2 | CDK5 inh | dFosB act-2
Cc1ccccc1NC(=O)Cn1nc(C(=O)O)c2ccccc2c1=O | -12.7 | -1.6 | -4.0 | -1.2 | -1.4 | -1.6 | .
CO[C@H]1CN(C)C(=O)c2ccc(NC(C)=O)cc2OC[C@@H](C)N(Cc2cccc(F)c2)C[C@@H]1C | 0.9 | . | . | . | . | . | .
O=C(CSc1nc2cc(Cl)c(Cl)cc2[nH]1)c1ccc2c(c1)OCO2 | 5.3 | -1.0 | 28.1* | -0.1 | -2.4 | 2.5 | 3.6
CNC[C@H]1Oc2ccc(NC(=O)CCCN(C)C)cc2C(=O)N([C@@H](C)CO)C[C@@H]1C | 21.6 | 7.6 | . | . | . | . | .
COc1ccc(NC(=O)Nc2ccc3c(c2)CC(=O)N([C@H](C)CO)C[C@H](C)[C@H](CN(C)C(=O)Nc2ccc(C(F)(F)F)cc2)O3)cc1 | -5.2 | . | . | . | . | . | .
Cc1ccc(-c2nc(NC(=O)CSc3nnnn3-c3ccccc3)ns2)cc1 | 20.1 | . | 37.8* | -1.7 | 2.3 | 0.9 | 1.5
Nc1ccc(Oc2ccc([N+](=O)[O-])cc2[N+](=O)[O-])cc1 | 4.4 | 0.5 | -3.2 | 1.0 | 0.7 | 0.4 | .
Cc1cc(NC(=O)CCC(=O)N(Cc2ccco2)C2(C(=O)NC3CCCC3)CCCCC2)no1 | -0.8 | 1.1 | -5.3 | -1.8 | . | 3.3 | .
C[C@@H]1CN([C@@H](C)CO)C(=O)c2cc(NS(=O)(=O)c3ccc(Cl)cc3)ccc2O[C@@H](C)CCCCO[C@H]1CN(C)C(=O)Nc1cccc2ccccc12 | 52.8 | -5.0 | . | . | . | . | .
CCOc1ccc(-c2nnn(CC(=O)Nc3ccccc3OC)n2)cc1OCC | -2.5 | . | 58.8* | -1.3 | -0.9 | 0.6 | -0.2
COc1cccc(/C=N/NC(=O)CCn2c3ccccc3c3ccccc32)c1 | . | 1.5 | 23.7* | -1.2 | -4.9 | 0.1 | 2.5
COc1ccc(C(=O)Nc2ccc(/C(C)=N/NC(=O)c3ccncc3)cc2)cc1 | -5.5 | -15.2 | 39.8* | -0.6 | -4.8 | 1.1 | -7.0
Cc1ccc(SCc2c(C(=O)N/N=C/c3ccc4c(c3)OCO4)nnn2-c2nonc2N)cc1 | -26.3 | -8.1 | 52.0* | -1.8 | -5.9 | 0.2 | 0.7
COc1nc(Nc2cccc([N+](=O)[O-])c2)nc(OC)n1 | . | -0.7 | 106.0* | -1.7 | -4.6 | 1.1 | 3.0
O=C(COC(=O)c1cc(S(=O)(=O)Nc2ccccc2Cl)ccc1O)Nc1nc2ccccc2s1 | . | 4.0 | 32.3* | -1.3 | -9.9 | -1.9 | 6.8
COc1cc(NC(=O)c2cc(-c3ccc4c(c3)OCO4)on2)cc(OC)c1OC | -39.9 | 2.0 | -4.5 | -2.5 | 1.5 | -1.4 | .
